Measured values reported in ChEMBL document CHEMBL1123788, “Synthesis and antitumor activity of tropolone derivatives. 5” (J Med Chem, 1987).
≈ marks a conversion by molar mass, not a printed value. Calls of active or inactive are those of the source. The rule behind the calls is not given here.

Legend:
[1] = test system: P388; assay: In vivo antitumor activity against leukemia P388 in mice at 400 mg/kg dosage administered intraperitoneally once a day for 1 and 5 days; compound is inactive; format: functional, organism-based; design: dose 400 mg/kg; details: Mus musculus
Summary of the method: (§1)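 Mice bearing P388 leukemia were given the compound intraperitoneally once daily for 1 and 5 days, at doses of 0.6 to 400 mg/kg; single-dose screens were run at 400 mg/kg. Antitumor activity is reported as T/C, %.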

[2] = In vitro inhibition of KB cell growth; format: functional, cell-based; details: Homo sapiens
[3] = test system: P388; assay: In vivo antitumor activity against leukemia P388 in mice at 50 mg/kg dosage administered intraperitoneally once a day for 1 and 5 days; format: functional, Mus musculus; details: route intraperitoneal; summary of the method: as §1
[4] = test system: P388; assay: In vivo antitumor activity against leukemia P388 in mice at 200 mg/kg dosage administered intraperitoneally once a day for 1 and 5 days; format: functional, Mus musculus; details: route intraperitoneal; summary of the method: as §1
[5] = test system: P388; assay: In vivo antitumor activity against leukemia P388 in mice at 400 mg/kg dosage administered intraperitoneally once a day for 1 and 5 days; format: functional, Mus musculus; details: route intraperitoneal; summary of the method: as §1
[6] = test system: P388; assay: In vivo antitumor activity against leukemia P388 in mice at 100 mg/kg dosage administered intraperitoneally once a day for 1 and 5 days; format: functional, Mus musculus; details: route intraperitoneal; summary of the method: as §1
[7] = test system: P388; assay: In vivo antitumor activity against leukemia P388 in mice at 0.6 mg/kg dosage administered intraperitoneally once a day for 1 and 5 days; format: functional, Mus musculus; details: route intraperitoneal; summary of the method: as §1
[8] = test system: P388; assay: In vivo antitumor activity against leukemia P388 in mice at 2.5 mg/kg dosage administered intraperitoneally once a day for 1 and 5 days; format: functional, Mus musculus; details: route intraperitoneal; summary of the method: as §1
[9] = test system: P388; assay: In vivo antitumor activity against leukemia P388 in mice at 5 mg/kg dosage administered intraperitoneally once a day for 1 and 5 days; format: functional, Mus musculus; details: route intraperitoneal; summary of the method: as §1

| SMILES | T/C [1] | IC50 [2] [µg/mL] | other results |
| --- | --- | --- | --- |
| CNc1cc(C(C)C)ccc(C(c2ccc(OC)cc2)c2ccc(C(C)C)cc(=O)c2O)c1=O (centres undefined) | inactive | 50 (≈ 109 µM) |  |
| COc1ccc(C(c2ccc(C(C)C)cc(S)c2=O)c2ccc(C(C)C)cc(S)c2=O)cc1 | inactive | 5.3 (≈ 11.1 µM) |  |
| COc1ccc(C(c2ccc(C(C)C)cc(=O)c2OC)c2ccc(C(C)C)cc(=O)c2OC)cc1 | inactive |  |  |
| C/N=c1\cc(C(C)C)ccc(C(c2ccc(OC)cc2)c2ccc(C(C)C)cc(NC)c2=O)c1O (centres undefined) | inactive | 100 (≈ 212 µM) |  |
| CCOC(c1ccc(OC)cc1)c1ccc(C(C)C)cc(=O)c1O (centres undefined) |  | 0.5 (≈ 1.52 µM) | T/C [3]: 119%; T/C [4]: 128%; T/C [5]: 140%; T/C [6]: 140% |
| COc1ccc(C(c2ccc(C(C)C)cc(OC)c2=O)c2ccc(C(C)C)cc(OC)c2=O)cc1 | inactive | 23.5 (≈ 49.5 µM) |  |
| COc1ccc(C(c2ccc(C(C)C)cc(=O)c2O)c2ccc(C(C)C)cc(OC)c2=O)cc1 (centres undefined) |  | 1.7 (≈ 3.69 µM) | T/C [4]: 148%; T/C [5]: 60%; T/C [6]: 133% |
| COc1ccc(C(c2ccc(C(C)C)cc(=O)c2OC)c2ccc(C(C)C)cc(OC)c2=O)cc1 (centres undefined) | inactive | 5.4 (≈ 11.4 µM) |  |
| COc1ccc(C(c2ccc(C(C)C)cc(=O)c2O)c2ccc(C(C)C)cc(=O)c2O)cc1 |  | 0.5 (≈ 1.12 µM) | T/C [7]: 127%; T/C [8]: 134%; T/C [9]: 173% |
